Experiment [1] deals with T1, P2X purinoceptor 7 (Homo sapiens, UniProt Q99572).
T1 sequence (Q99572 whole entry): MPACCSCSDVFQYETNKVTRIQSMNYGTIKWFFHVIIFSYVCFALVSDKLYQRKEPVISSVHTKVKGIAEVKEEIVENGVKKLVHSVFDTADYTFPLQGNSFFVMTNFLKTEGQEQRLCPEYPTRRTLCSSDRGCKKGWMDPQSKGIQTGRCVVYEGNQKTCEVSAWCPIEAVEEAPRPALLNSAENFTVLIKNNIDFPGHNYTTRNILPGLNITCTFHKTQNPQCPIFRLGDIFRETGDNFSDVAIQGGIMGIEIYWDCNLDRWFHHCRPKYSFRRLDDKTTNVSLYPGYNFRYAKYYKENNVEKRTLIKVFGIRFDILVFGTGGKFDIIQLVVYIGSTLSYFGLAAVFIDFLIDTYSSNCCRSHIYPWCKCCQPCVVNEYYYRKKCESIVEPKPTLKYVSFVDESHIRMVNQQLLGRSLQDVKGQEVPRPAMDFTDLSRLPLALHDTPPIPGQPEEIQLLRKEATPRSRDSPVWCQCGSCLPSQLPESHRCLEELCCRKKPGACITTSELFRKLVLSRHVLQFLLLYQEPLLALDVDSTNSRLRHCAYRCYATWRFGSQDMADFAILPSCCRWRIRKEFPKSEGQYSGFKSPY
Kind of experiment: Antagonist activity at P2X7 receptor in LPS/IFN-gamma-differentiated human THP1 cells assessed as inhibition of BzATP-induced IL-1beta release preincubated for 30 mins followed by BzATP induction measured after 30 mins by ELISA. In kind it is cell-based, THP-1. The essentials: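 Human THP-1 monocytes, LPS-primed, stimulated with BzATP; IL-1β release measured by ELISA. Active compounds were screened at 1 µM, and full concentration-response curves were run to obtain IC50.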
(An ELISA detects its analyte on a solid surface through an enzyme-linked reagent.)

For experiment [2], the target named is T1, P2X purinoceptor 7. As to the kind of experiment: Antagonist activity at recombinant human P2X7 receptor expressed in HEK293 cells assessed as inhibition of BzATP-induced intracellular ethidium bromide uptake after 2 hrs by fluorescence assay. In kind it is cell-based. The essentials:
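Human HEK293 cells stably expressing recombinant human P2X7; ethidium accumulation stimulated by BzATP was measured.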

For experiment [3], the target named is T2, P2X purinoceptor 7 (Homo sapiens) (UniProt Q99572).
T2 sequence (whole entry): T1 sequence (Q99572 whole entry)
As to the kind of experiment: Antagonist activity at P2X7 receptor in LPS/IFN-gamma-differentiated human THP1 cells assessed as inhibition of BzATP-induced IL-1beta release at 1 uM preincubated for 30 mins followed by BzATP induction measured after 30 mins by ELISA relative to control. In kind it is cell-based. The settings on record: THP-1. The essentials:
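LPS-primed THP-1 human monocytes were stimulated with BzATP, and IL-1β release was measured by ELISA. Test compound was given at a single concentration of 1 µM, and results are expressed as percent inhibition of BzATP-induced IL-1β release.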

Some results are limits rather than exact numbers.

The text below walks through data of ChEMBL document CHEMBL3414458, “Discovery of novel 2,5-dioxoimidazolidine-based P2X(7) receptor antagonists as constrained analogues of KN62” (J Med Chem, 2015).

Consider `CN([C@@H](Cc1ccc(OS(=O)(=O)c2cccc3cnccc23)cc1)C(=O)N1CCN(c2ccccc2)CC1)S(=O)(=O)c1cccc2cnccc12`, for which the half-inhibitory concentration (IC50) (in general, the point on the concentration scale where inhibition reaches its midpoint) in experiment [1] stood at 143 nM.
On to `O=C1N[C@@H](Cc2ccc(OS(=O)(=O)c3cccc4cnccc34)cc2)C(=O)N1Cc1cccc2cnccc12`, for which the concentration for half-maximal inhibition (IC50) in experiment [2] came out at 12200 nM. Besides, the inhibition – broadly, the percentage by which the read-out fell short of the control – in experiment [3] stood at 52%.
The corresponding values for `CC(C)(C)OC(=O)N1CCC(CN2C(=O)N[C@@H](Cc3ccc(OS(=O)(=O)c4cccc5cnccc45)cc3)C2=O)CC1` are 7720 nM and 45%.
The corresponding values for `CC(C)(C)C(=O)N1CCC(N2C(=O)NC(=O)C2Cc2ccc(OS(=O)(=O)c3cccc4cnccc34)cc2)CC1` (racemic) are 5650 nM and 49%.
The corresponding values for `CC(C)(C)OC(=O)N1CCC(CCN2C(=O)NC(=O)C2Cc2ccc(OS(=O)(=O)c3cccc4cnccc34)cc2)CC1` (racemic) are 1010 nM and 54%.
For the compound `O=C1NC(=O)N(CCC2CCN(Cc3ccccc3)CC2)C1Cc1ccc(OS(=O)(=O)c2cccc3cnccc23)cc1` (racemic), the IC50 in experiment [2] was determined as 5730 nM.
For the compound `O=C1NC(=O)N(CCC2CCN(C(=O)c3ccccc3)CC2)C1Cc1ccc(OS(=O)(=O)c2cccc3cnccc23)cc1` (racemic), the 50% inhibitory concentration (IC50) in experiment [2] stood at 4990 nM. Also, in experiment [3], the inhibition was 33%.
The like results for `CCC(=O)N1CCC(N2C(=O)NC(=O)C2Cc2ccc(OS(=O)(=O)c3cccc4cnccc34)cc2)CC1` (racemic) were, in that order, 11700 nM and 48%.
The like results for `CC(C)C(=O)N1CCC(N2C(=O)NC(=O)C2Cc2ccc(OS(=O)(=O)c3cccc4cnccc34)cc2)CC1` (racemic) were, in that order, 7220 nM and 33%.
The like results for `CCCC(=O)N1CCC(N2C(=O)NC(=O)C2Cc2ccc(OS(=O)(=O)c3cccc4cnccc34)cc2)CC1` (racemic) were, in that order, 8770 nM and 37%.
With `CC(C)CC(=O)N1CCC(N2C(=O)NC(=O)C2Cc2ccc(OS(=O)(=O)c3cccc4cnccc34)cc2)CC1` (racemic), in experiment [2], the IC50 is 4880 nM. In addition, in experiment [3], the inhibition turned out to be 45%.
Regarding `O=C1NC(=O)N(C2CCN(C(=O)C3CCCCC3)CC2)C1Cc1ccc(OS(=O)(=O)c2cccc3cnccc23)cc1` (racemic), the half-maximal inhibitory concentration (IC50) in experiment [2] is 133 nM; in experiment [1], 80 nM.
The corresponding values for `O=C1NC(=O)N(C2CCN(C(=O)C34CC5CC(CC(C5)C3)C4)CC2)C1Cc1ccc(OS(=O)(=O)c2cccc3cnccc23)cc1` (racemic) are 23 nM and 14 nM.
`CC(C)(C)OC(=O)N1CCC(CN2C(=O)C(Cc3ccc(OS(=O)(=O)c4cccc5cnccc45)cc3)N(Cc3cccc4cnccc34)C2=O)CC1` (racemic): the IC50 in experiment [2] came out at 12000 nM. Besides, the inhibition in experiment [3] is 50%.
The like results for `O=C1C(Cc2ccc(OS(=O)(=O)c3cccc4cnccc34)cc2)N(CC2CCN(Cc3ccccc3)CC2)C(=O)N1Cc1cccc2cnccc12` (racemic) were, in that order, 8960 nM and 42%.
`CC(C)(C)OC(=O)N1CCC(CN2C(=O)N(Cc3cccc4cnccc34)C(=O)C2Cc2ccc(OS(=O)(=O)c3cccc4cnccc34)cc2)CC1` (racemic): the IC50 in experiment [2] turned out to be 1970 nM. In addition, in experiment [3], the inhibition came out at 44%.
The corresponding values for `O=C1NC(=O)N(Cc2cccc3cnccc23)C1Cc1ccc(OS(=O)(=O)c2cccc3cnccc23)cc1` (racemic) are 3820 nM and 38%.
The corresponding values for `O=C1NC(=O)N(CC2CCN(Cc3ccccc3)CC2)C1Cc1ccc(OS(=O)(=O)c2cccc3cnccc23)cc1` (racemic) are 1820 nM and 52%.
The corresponding values for `CC(C)(C)OC(=O)N1CCC(CN2C(=O)NC(=O)C2Cc2ccc(OS(=O)(=O)c3cccc4cnccc34)cc2)CC1` (racemic) are 885 nM and 60%.
With `CC(C)(C)OC(=O)N1CCC(N2C(=O)NC(=O)C2Cc2ccc(OS(=O)(=O)c3cccc4cnccc34)cc2)CC1` (racemic), in experiment [2], the concentration for half-maximal inhibition (IC50) was 355 nM. In experiment [3], the inhibition came to 59%.
For `O=C1NC(=O)N(C2CCN(Cc3ccccc3)CC2)C1Cc1ccc(OS(=O)(=O)c2cccc3cnccc23)cc1` (racemic), the concentration for half-maximal inhibition (IC50) in experiment [2] worked out at 1620 nM.
`O=C1NC(=O)N(C2CCN(C(=O)c3ccccc3)CC2)C1Cc1ccc(OS(=O)(=O)c2cccc3cnccc23)cc1` (racemic): in experiment [2], the IC50 amounted to 574 nM. Also, the inhibition in experiment [3] worked out at 60%.
The like results for `O=C1NC(=O)N(CC2CCN(C(=O)c3ccccc3)CC2)C1Cc1ccc(OS(=O)(=O)c2cccc3cnccc23)cc1` (racemic) were, in that order, 789 nM and 59%.
The like results for `O=C1NC(=O)N(C2CCN(CC34CC5CC(CC(C5)C3)C4)CC2)C1Cc1ccc(OS(=O)(=O)c2cccc3cnccc23)cc1` (racemic) were, in that order, 2290 nM and 49%.
As for `O=C1NC(=O)N(C2CCN(C(=O)CC34CC5CC(CC(C5)C3)C4)CC2)C1Cc1ccc(OS(=O)(=O)c2cccc3cnccc23)cc1` (racemic), the IC50 in experiment [2] was found to be 84 nM; in experiment [1], 15 nM. Further, the inhibition in experiment [3] is greater than 95%.
The like results for `O=C1NC(=O)N(C2CCN(C(=O)C34CC5CC(CC(Br)(C5)C3)C4)CC2)C1Cc1ccc(OS(=O)(=O)c2cccc3cnccc23)cc1` (racemic) were, in that order, 30 nM, 27 nM and greater than 95%.
`CC12CC3CC(C)(C1)CC(C(=O)N1CCC(N4C(=O)NC(=O)C4Cc4ccc(OS(=O)(=O)c5cccc6cnccc56)cc4)CC1)(C3)C2` (racemic): the IC50 in experiment [2] turned out to be 99 nM; in experiment [1], 81 nM.
For the compound `COc1ccc(C(=O)N2CCC(N3C(=O)NC(=O)C3Cc3ccc(OS(=O)(=O)c4cccc5cnccc45)cc3)CC2)cc1OC` (racemic), the IC50 in experiment [2] is 3760 nM. The inhibition in experiment [3] was 52%.
On to `O=C1NC(=O)N(C2CCN(C(=O)c3ccccc3Cl)CC2)C1Cc1ccc(OS(=O)(=O)c2cccc3cnccc23)cc1` (racemic), for which the concentration for half-maximal inhibition (IC50) in experiment [2] came out at 666 nM. Moreover, the inhibition in experiment [3] is 68%.
For the compound `O=C1NC(=O)N(C2CCN(C(=O)c3cccc(Cl)c3)CC2)C1Cc1ccc(OS(=O)(=O)c2cccc3cnccc23)cc1` (racemic), the figures for the IC50 in experiment [2] and in experiment [1] were 220 nM and 313 nM, respectively.
In the case of `O=C1NC(=O)N(C2CCN(C(=O)c3ccc(Cl)cc3)CC2)C1Cc1ccc(OS(=O)(=O)c2cccc3cnccc23)cc1` (racemic), the 50% inhibitory concentration (IC50) in experiment [2] was found to be 133 nM; in experiment [1], 192 nM.
For the compound `O=C1NC(=O)N(C2CCN(C(=O)c3ccc(F)cc3)CC2)C1Cc1ccc(OS(=O)(=O)c2cccc3cnccc23)cc1` (racemic), the IC50 in experiment [2] is 913 nM.
Turning to `O=C1NC(=O)N(C2CCN(C(=O)c3ccc(F)c(F)c3)CC2)C1Cc1ccc(OS(=O)(=O)c2cccc3cnccc23)cc1` (racemic), the IC50 in experiment [2] was 217 nM; in experiment [1], 81 nM.
The corresponding values for `O=C1NC(=O)N(C2CCN(C(=O)c3ccc(Cl)c(Cl)c3)CC2)C1Cc1ccc(OS(=O)(=O)c2cccc3cnccc23)cc1` (racemic) are 73 nM and 72 nM.
The like results for `O=C1NC(=O)N(C2CCN(C(=O)c3ccc(Cl)cc3F)CC2)C1Cc1ccc(OS(=O)(=O)c2cccc3cnccc23)cc1` (racemic) were, in that order, 423 nM and 253 nM.
For `CN1C(=O)C(Cc2ccc(OS(=O)(=O)c3cccc4cnccc34)cc2)N(C2CCN(C(=O)c3ccc(Cl)c(C(F)(F)F)c3)CC2)C1=O` (racemic), the 50% inhibitory concentration (IC50) in experiment [2] came out at 542 nM.
Same read-out and setting: in the case of `CCN1C(=O)C(Cc2ccc(OS(=O)(=O)c3cccc4cnccc34)cc2)N(C2CCN(C(=O)c3ccc(Cl)c(C(F)(F)F)c3)CC2)C1=O` (racemic) it was 847 nM; in that of `CCCN1C(=O)C(Cc2ccc(OS(=O)(=O)c3cccc4cnccc34)cc2)N(C2CCN(C(=O)c3ccc(Cl)c(C(F)(F)F)c3)CC2)C1=O` (racemic), 1670 nM.
The same measure, in the same setting: in the case of `CC(C)N1C(=O)C(Cc2ccc(OS(=O)(=O)c3cccc4cnccc34)cc2)N(C2CCN(C(=O)c3ccc(Cl)c(C(F)(F)F)c3)CC2)C1=O` (racemic) it was 3240 nM.
Turning to `O=C1NC(=O)N(C2CCN(C(=O)c3ccc(Cl)c(C(F)(F)F)c3)CC2)C1Cc1ccc(OS(=O)(=O)c2cccc3cnccc23)cc1` (single isomer, unassigned; (-)), the IC50 in experiment [2] was 54 nM; in experiment [1], 9 nM.
The like results for `O=C1NC(=O)N(C2CCN(C(=O)c3ccc(Cl)c(C(F)(F)F)c3)CC2)C1Cc1ccc(OS(=O)(=O)c2cccc3cnccc23)cc1` (stereo in doubt; (+)-21w) were, in that order, 168 nM and 98 nM.
